Test results as given in ChEMBL document CHEMBL5058577, “EUbOPEN Chemogenomics Library 2 (Multiplex)” (2022).

System: Fibroblast
Test: Multiplex assay against human fibroblast
Assay type: toxicity, cell-based
Procedure, shortened: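 Imaging took place on a CQ1 microscope at 37°C and 5% CO2 once compound had been added to live cells stained at seeding with Hoechst33342, BioTracker Green Microtubule Cytoskeleton Dye, MitoTracker Red and Annexin V Alexa Fluor 680. CellPathfinder machine-learning gating classed cells as Hoechst high-intensity objects or normal cells, classed normal cells as having healthy, pyknosed or fragmented nuclei, and classed pyknosed cells as mitotic or apoptotic. Tubulin, mitochondrial-mass and membrane-permeability phenotypes are per cents of the healthy-nucleus cells.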

[1] = 12 h, 1 µM, compound concentration 1 uM, replicate 1
[2] = 12 h, 1 µM, compound concentration 1 uM, replicate 2
[3] = 12 h, 10 µM, compound concentration 10 uM, replicate 1
[4] = 12 h, 10 µM, compound concentration 10 uM, replicate 2
[5] = 24 h, 1 µM, compound concentration 1 uM, replicate 1
[6] = 24 h, 1 µM, compound concentration 1 uM, replicate 2
[7] = 24 h, 10 µM, compound concentration 10 uM, replicate 1
[8] = 24 h, 10 µM, compound concentration 10 uM, replicate 2
[9] = 48 h, 1 µM, compound concentration 1 uM, replicate 1
[10] = 48 h, 1 µM, compound concentration 1 uM, replicate 2
[11] = 48 h, 10 µM, compound concentration 10 uM, replicate 1
[12] = 48 h, 10 µM, compound concentration 10 uM, replicate 2

COc1cc(NC(=O)CCN2CCC(OC(=O)Nc3ccccc3-c3ccccc3)CC2)c(Cl)cc1CNC[C@H](O)c1ccc(O)c2[nH]c(=O)ccc12 [BATEFENTEROL]
Population Apoptotic (%) [1]: 53%
Population Fragmented Nuclei (%) [1]: 25%
Population Healthy Nuclei (%) [1]: 58%
Population Hoechst High Intensity Objects (%) [1]: 2%
Population Membrane Permeable-Phenotype (%) [1]: 0%
Population Mitochondria Different-Phenotype (%) [1]: 13%
Population Mitotic Cells (%) [1]: 46%
Population Normal (%) [1]: 97%
Population Pyknosed Nuclei (%) [1]: 15%
Population Tubulin-Different-Phenotype (%) [1]: 42%
Total Cell Count [1]: 181
Population Apoptotic (%) [2]: 37%
Population Healthy Nuclei (%) [2]: 54%
Population Hoechst High Intensity Objects (%) [2]: 3%
Population Membrane Permeable-Phenotype (%) [2]: 3%
Population Mitochondria Different-Phenotype (%) [2]: 7%
Population Mitotic Cells (%) [2]: 62%
Population Normal (%) [2]: 96%
Population Pyknosed Nuclei (%) [2]: 20%
Population Tubulin-Different-Phenotype (%) [2]: 50%
Total Cell Count [2]: 124
Population Apoptotic (%) [3]: 46%
Population Fragmented Nuclei (%) [3]: 24%
Population Healthy Nuclei (%) [3]: 59%
Population Hoechst High Intensity Objects (%) [3]: 2%
Population Membrane Permeable-Phenotype (%) [3]: 0%
Population Mitochondria Different-Phenotype (%) [3]: 22%
Population Mitotic Cells (%) [3]: 53%
Population Normal (%) [3]: 97%
Population Pyknosed Nuclei (%) [3]: 16%
Population Tubulin-Different-Phenotype (%) [3]: 63%
Total Cell Count [3]: 199
Population Apoptotic (%) [4]: 41%
Population Fragmented Nuclei (%) [4]: 44%
Population Healthy Nuclei (%) [4]: 41%
Population Membrane Permeable-Phenotype (%) [4]: 1%
Population Mitochondria Different-Phenotype (%) [4]: 23%
Population Mitotic Cells (%) [4]: 58%
Population Pyknosed Nuclei (%) [4]: 13%
Population Tubulin-Different-Phenotype (%) [4]: 84%
Total Cell Count [4]: 128
Population Apoptotic (%) [5]: 55%
Population Fragmented Nuclei (%) [5]: 21%
Population Healthy Nuclei (%) [5]: 62%
Population Hoechst High Intensity Objects (%) [5]: 1%
Population Membrane Permeable-Phenotype (%) [5]: 0%
Population Mitochondria Different-Phenotype (%) [5]: 7%
Population Mitotic Cells (%) [5]: 44%
Population Normal (%) [5]: 98%
Population Pyknosed Nuclei (%) [5]: 15%
Population Tubulin-Different-Phenotype (%) [5]: 39%
Total Cell Count [5]: 174
Population Apoptotic (%) [6]: 50%
Population Fragmented Nuclei (%) [6]: 26%
Population Healthy Nuclei (%) [6]: 59%
Population Hoechst High Intensity Objects (%) [6]: 2%
Population Membrane Permeable-Phenotype (%) [6]: 3%
Population Mitochondria Different-Phenotype (%) [6]: 10%
Population Mitotic Cells (%) [6]: 50%
Population Normal (%) [6]: 97%
Population Pyknosed Nuclei (%) [6]: 14%
Population Tubulin-Different-Phenotype (%) [6]: 57%
Total Cell Count [6]: 131
Population Apoptotic (%) [7]: 51%
Population Fragmented Nuclei (%) [7]: 35%
Population Healthy Nuclei (%) [7]: 53%
Population Hoechst High Intensity Objects (%) [7]: 0%
Population Membrane Permeable-Phenotype (%) [7]: 0%
Population Mitochondria Different-Phenotype (%) [7]: 34%
Population Mitotic Cells (%) [7]: 48%
Population Normal (%) [7]: 99%
Population Pyknosed Nuclei (%) [7]: 11%
Population Tubulin-Different-Phenotype (%) [7]: 63%
Total Cell Count [7]: 247
Population Apoptotic (%) [8]: 81%
Population Fragmented Nuclei (%) [8]: 46%
Population Healthy Nuclei (%) [8]: 45%
Population Hoechst High Intensity Objects (%) [8]: 1%
Population Membrane Permeable-Phenotype (%) [8]: 1%
Population Mitochondria Different-Phenotype (%) [8]: 14%
Population Mitotic Cells (%) [8]: 18%
Population Normal (%) [8]: 98%
Population Pyknosed Nuclei (%) [8]: 8%
Population Tubulin-Different-Phenotype (%) [8]: 80%
Total Cell Count [8]: 136
Population Apoptotic (%) [9]: 62%
Population Fragmented Nuclei (%) [9]: 23%
Population Healthy Nuclei (%) [9]: 54%
Population Hoechst High Intensity Objects (%) [9]: 3%
Population Membrane Permeable-Phenotype (%) [9]: 0%
Population Mitochondria Different-Phenotype (%) [9]: 18%
Population Mitotic Cells (%) [9]: 37%
Population Normal (%) [9]: 96%
Population Pyknosed Nuclei (%) [9]: 22%
Population Tubulin-Different-Phenotype (%) [9]: 53%
Total Cell Count [9]: 185
Population Apoptotic (%) [10]: 66%
Population Fragmented Nuclei (%) [10]: 29%
Population Healthy Nuclei (%) [10]: 56%
Population Membrane Permeable-Phenotype (%) [10]: 4%
Population Mitochondria Different-Phenotype (%) [10]: 14%
Population Mitotic Cells (%) [10]: 33%
Population Pyknosed Nuclei (%) [10]: 14%
Population Tubulin-Different-Phenotype (%) [10]: 70%
Total Cell Count [10]: 130
Population Apoptotic (%) [11]: 74%
Population Fragmented Nuclei (%) [11]: 22%
Population Healthy Nuclei (%) [11]: 54%
Population Hoechst High Intensity Objects (%) [11]: 1%
Population Membrane Permeable-Phenotype (%) [11]: 0%
Population Mitochondria Different-Phenotype (%) [11]: 45%
Population Mitotic Cells (%) [11]: 25%
Population Normal (%) [11]: 98%
Population Pyknosed Nuclei (%) [11]: 22%
Population Tubulin-Different-Phenotype (%) [11]: 77%
Total Cell Count [11]: 213
Population Apoptotic (%) [12]: 88%
Population Fragmented Nuclei (%) [12]: 45%
Population Healthy Nuclei (%) [12]: 48%
Population Hoechst High Intensity Objects (%) [12]: 0%
Population Membrane Permeable-Phenotype (%) [12]: 1%
Population Mitochondria Different-Phenotype (%) [12]: 15%
Population Mitotic Cells (%) [12]: 11%
Population Normal (%) [12]: 99%
Population Pyknosed Nuclei (%) [12]: 6%
Population Tubulin-Different-Phenotype (%) [12]: 76%
Total Cell Count [12]: 144

N#Cc1c(N)nc(SCc2csc(-c3ccc(Cl)cc3)n2)c(C#N)c1-c1ccc(OCCO)cc1 [CAPADENOSON]
Population Apoptotic (%) [1]: 43%
Population Fragmented Nuclei (%) [1]: 8%
Population Healthy Nuclei (%) [1]: 80%
Population Hoechst High Intensity Objects (%) [1]: 2%
Population Membrane Permeable-Phenotype (%) [1]: 0%
Population Mitochondria Different-Phenotype (%) [1]: 10%
Population Mitotic Cells (%) [1]: 56%
Population Normal (%) [1]: 97%
Population Pyknosed Nuclei (%) [1]: 11%
Population Tubulin-Different-Phenotype (%) [1]: 38%
Total Cell Count [1]: 139
Population Apoptotic (%) [2]: 27%
Population Fragmented Nuclei (%) [2]: 30%
Population Healthy Nuclei (%) [2]: 43%
Population Hoechst High Intensity Objects (%) [2]: 1%
Population Membrane Permeable-Phenotype (%) [2]: 5%
Population Mitochondria Different-Phenotype (%) [2]: 11%
Population Mitotic Cells (%) [2]: 72%
Population Normal (%) [2]: 98%
Population Pyknosed Nuclei (%) [2]: 25%
Population Tubulin-Different-Phenotype (%) [2]: 55%
Total Cell Count [2]: 157
Population Apoptotic (%) [3]: 31%
Population Fragmented Nuclei (%) [3]: 23%
Population Healthy Nuclei (%) [3]: 50%
Population Hoechst High Intensity Objects (%) [3]: 1%
Population Membrane Permeable-Phenotype (%) [3]: 0%
Population Mitochondria Different-Phenotype (%) [3]: 10%
Population Mitotic Cells (%) [3]: 68%
Population Normal (%) [3]: 98%
Population Pyknosed Nuclei (%) [3]: 25%
Population Tubulin-Different-Phenotype (%) [3]: 80%
Total Cell Count [3]: 172
Population Apoptotic (%) [4]: 41%
Population Fragmented Nuclei (%) [4]: 41%
Population Healthy Nuclei (%) [4]: 29%
Population Hoechst High Intensity Objects (%) [4]: 8%
Population Membrane Permeable-Phenotype (%) [4]: 20%
Population Mitochondria Different-Phenotype (%) [4]: 14%
Population Mitotic Cells (%) [4]: 58%
Population Normal (%) [4]: 91%
Population Pyknosed Nuclei (%) [4]: 29%
Population Tubulin-Different-Phenotype (%) [4]: 97%
Total Cell Count [4]: 128
Population Apoptotic (%) [5]: 72%
Population Fragmented Nuclei (%) [5]: 11%
Population Healthy Nuclei (%) [5]: 80%
Population Hoechst High Intensity Objects (%) [5]: 1%
Population Membrane Permeable-Phenotype (%) [5]: 0%
Population Mitochondria Different-Phenotype (%) [5]: 5%
Population Mitotic Cells (%) [5]: 27%
Population Normal (%) [5]: 98%
Population Pyknosed Nuclei (%) [5]: 8%
Population Tubulin-Different-Phenotype (%) [5]: 34%
Total Cell Count [5]: 139
Population Apoptotic (%) [6]: 48%
Population Fragmented Nuclei (%) [6]: 35%
Population Healthy Nuclei (%) [6]: 44%
Population Hoechst High Intensity Objects (%) [6]: 4%
Population Membrane Permeable-Phenotype (%) [6]: 6%
Population Mitochondria Different-Phenotype (%) [6]: 20%
Population Mitotic Cells (%) [6]: 51%
Population Normal (%) [6]: 95%
Population Pyknosed Nuclei (%) [6]: 20%
Population Tubulin-Different-Phenotype (%) [6]: 71%
Total Cell Count [6]: 148
Population Apoptotic (%) [7]: 38%
Population Fragmented Nuclei (%) [7]: 26%
Population Healthy Nuclei (%) [7]: 52%
Population Hoechst High Intensity Objects (%) [7]: 2%
Population Membrane Permeable-Phenotype (%) [7]: 0%
Population Mitochondria Different-Phenotype (%) [7]: 26%
Population Mitotic Cells (%) [7]: 61%
Population Normal (%) [7]: 97%
Population Pyknosed Nuclei (%) [7]: 20%
Population Tubulin-Different-Phenotype (%) [7]: 67%
Total Cell Count [7]: 179
Population Apoptotic (%) [8]: 41%
Population Fragmented Nuclei (%) [8]: 43%
Population Healthy Nuclei (%) [8]: 28%
Population Hoechst High Intensity Objects (%) [8]: 6%
Population Membrane Permeable-Phenotype (%) [8]: 17%
Population Mitochondria Different-Phenotype (%) [8]: 25%
Population Mitotic Cells (%) [8]: 58%
Population Normal (%) [8]: 93%
Population Pyknosed Nuclei (%) [8]: 27%
Population Tubulin-Different-Phenotype (%) [8]: 94%
Total Cell Count [8]: 131
Population Apoptotic (%) [9]: 88%
Population Fragmented Nuclei (%) [9]: 16%
Population Healthy Nuclei (%) [9]: 77%
Population Hoechst High Intensity Objects (%) [9]: 2%
Population Membrane Permeable-Phenotype (%) [9]: 0%
Population Mitochondria Different-Phenotype (%) [9]: 7%
Population Mitotic Cells (%) [9]: 11%
Population Normal (%) [9]: 97%
Population Pyknosed Nuclei (%) [9]: 6%
Population Tubulin-Different-Phenotype (%) [9]: 37%
Total Cell Count [9]: 147
Population Apoptotic (%) [10]: 69%
Population Fragmented Nuclei (%) [10]: 38%
Population Healthy Nuclei (%) [10]: 43%
Population Membrane Permeable-Phenotype (%) [10]: 6%
Population Mitochondria Different-Phenotype (%) [10]: 12%
Population Mitotic Cells (%) [10]: 30%
Population Pyknosed Nuclei (%) [10]: 17%
Population Tubulin-Different-Phenotype (%) [10]: 60%
Total Cell Count [10]: 151
Population Apoptotic (%) [11]: 81%
Population Fragmented Nuclei (%) [11]: 32%
Population Healthy Nuclei (%) [11]: 53%
Population Hoechst High Intensity Objects (%) [11]: 2%
Population Membrane Permeable-Phenotype (%) [11]: 0%
Population Mitochondria Different-Phenotype (%) [11]: 32%
Population Mitotic Cells (%) [11]: 18%
Population Normal (%) [11]: 97%
Population Pyknosed Nuclei (%) [11]: 14%
Population Tubulin-Different-Phenotype (%) [11]: 78%
Total Cell Count [11]: 187
Population Apoptotic (%) [12]: 36%
Population Fragmented Nuclei (%) [12]: 57%
Population Healthy Nuclei (%) [12]: 29%
Population Hoechst High Intensity Objects (%) [12]: 0%
Population Membrane Permeable-Phenotype (%) [12]: 11%
Population Mitochondria Different-Phenotype (%) [12]: 30%
Population Mitotic Cells (%) [12]: 63%
Population Normal (%) [12]: 100%
Population Pyknosed Nuclei (%) [12]: 13%
Population Tubulin-Different-Phenotype (%) [12]: 95%
Total Cell Count [12]: 142
